From ChEMBL document CHEMBL3351593, “Potent nonimmunosuppressive cyclophilin inhibitors with improved pharmaceutical properties and decreased transporter inhibition” (J Med Chem, 2014)
In brackets after ≈: the same amount, converted by molar mass.

Experiments:
[1] = target: Peptidyl-prolyl cis-trans isomerase A (Homo sapiens, UniProt P62937); test: Binding affinity to human cyclophilin A by surface plasmon resonance method
[2] = target: T1, Solute carrier organic anion transporter family member 1B1 (Homo sapiens, UniProt Q9Y6L6); test: Inhibition of OATP1B1 (unknown origin) expressed in CHO cells using 8-fluorescein-cAMP substrate by fluorescent photometry; format: ADME, cell-based
T1 sequence (Q9Y6L6 whole entry): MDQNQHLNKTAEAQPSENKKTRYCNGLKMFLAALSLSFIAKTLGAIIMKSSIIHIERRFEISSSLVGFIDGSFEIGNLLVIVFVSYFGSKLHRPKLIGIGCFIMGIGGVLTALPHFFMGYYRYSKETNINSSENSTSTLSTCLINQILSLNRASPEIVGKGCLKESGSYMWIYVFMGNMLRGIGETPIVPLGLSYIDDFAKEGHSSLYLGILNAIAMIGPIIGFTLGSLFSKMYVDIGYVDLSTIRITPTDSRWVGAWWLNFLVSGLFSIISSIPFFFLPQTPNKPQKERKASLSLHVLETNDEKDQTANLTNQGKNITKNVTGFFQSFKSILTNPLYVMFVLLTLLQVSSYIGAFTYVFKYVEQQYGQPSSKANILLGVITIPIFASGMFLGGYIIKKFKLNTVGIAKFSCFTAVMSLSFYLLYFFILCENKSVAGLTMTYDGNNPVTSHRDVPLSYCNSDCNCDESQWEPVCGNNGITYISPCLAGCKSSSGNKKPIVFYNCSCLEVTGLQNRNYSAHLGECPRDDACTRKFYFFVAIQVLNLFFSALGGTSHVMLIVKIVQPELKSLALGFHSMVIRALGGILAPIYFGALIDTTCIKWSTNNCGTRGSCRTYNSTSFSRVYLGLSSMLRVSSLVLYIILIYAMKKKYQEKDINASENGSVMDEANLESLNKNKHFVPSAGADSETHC
Outline: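 CHO-OATP1B1 cells and vector control cells cultured 2 days, then washed and equilibrated 15 min in HBSS + 10 mM HEPES. Exposed 10 min to 2.5 μM 8-fluorescein-cAMP with inhibitor at 0−30 μM (up to 1% DMSO). Cells washed and lysed, uptake measured by fluorescence, and IC50 taken from the concentration-response curve.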

[3] = Kinetic solubility of the compound in pH 7.0 water; format: physicochemical; details: read-out: Kinetic_solubility
[4] = target: T2, Cytochrome P450 2C8 (Homo sapiens, UniProt P10632); test: Inhibition of CYP2C8 (unknown origin); format: ADME
T2 sequence (P10632 whole entry): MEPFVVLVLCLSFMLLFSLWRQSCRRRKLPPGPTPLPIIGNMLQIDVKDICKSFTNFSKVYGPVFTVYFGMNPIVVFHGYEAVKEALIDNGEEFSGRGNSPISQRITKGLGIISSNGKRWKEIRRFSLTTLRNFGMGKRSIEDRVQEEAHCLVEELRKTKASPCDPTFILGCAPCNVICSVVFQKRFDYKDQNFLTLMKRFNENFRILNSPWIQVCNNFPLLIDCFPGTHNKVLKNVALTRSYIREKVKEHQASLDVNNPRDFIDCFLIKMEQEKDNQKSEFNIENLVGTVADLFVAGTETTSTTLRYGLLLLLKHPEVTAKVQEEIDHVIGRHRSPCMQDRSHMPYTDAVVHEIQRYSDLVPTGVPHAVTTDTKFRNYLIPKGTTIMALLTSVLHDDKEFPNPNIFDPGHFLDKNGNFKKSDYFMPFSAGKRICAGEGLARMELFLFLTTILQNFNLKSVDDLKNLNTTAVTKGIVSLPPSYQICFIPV

[5] = target: Cytochrome P450 3A4 (Homo sapiens, UniProt P08684); test: Inhibition of CYP3A4 (unknown origin); format: ADME
[6] = target: Cytochrome P450 2D6 (Homo sapiens, UniProt P10635); test: Inhibition of CYP2D6 (unknown origin); format: ADME
[7] = target: Cytochrome P450 2C19 (Homo sapiens, UniProt P33261); test: Inhibition of […] (unknown origin); format: ADME
[8] = Lipophilicity, log D of the compound; format: physicochemical; details: octanol/water
[9] = target: T3, Solute carrier organic anion transporter family member 1B3 (Homo sapiens, UniProt Q9NPD5); test: Inhibition of OATP1B3 (unknown origin) expressed in HEK293 cells using [3H]estradiol-17beta-glucuronide substrate; format: ADME, cell-based
T3 sequence (Q9NPD5 whole entry): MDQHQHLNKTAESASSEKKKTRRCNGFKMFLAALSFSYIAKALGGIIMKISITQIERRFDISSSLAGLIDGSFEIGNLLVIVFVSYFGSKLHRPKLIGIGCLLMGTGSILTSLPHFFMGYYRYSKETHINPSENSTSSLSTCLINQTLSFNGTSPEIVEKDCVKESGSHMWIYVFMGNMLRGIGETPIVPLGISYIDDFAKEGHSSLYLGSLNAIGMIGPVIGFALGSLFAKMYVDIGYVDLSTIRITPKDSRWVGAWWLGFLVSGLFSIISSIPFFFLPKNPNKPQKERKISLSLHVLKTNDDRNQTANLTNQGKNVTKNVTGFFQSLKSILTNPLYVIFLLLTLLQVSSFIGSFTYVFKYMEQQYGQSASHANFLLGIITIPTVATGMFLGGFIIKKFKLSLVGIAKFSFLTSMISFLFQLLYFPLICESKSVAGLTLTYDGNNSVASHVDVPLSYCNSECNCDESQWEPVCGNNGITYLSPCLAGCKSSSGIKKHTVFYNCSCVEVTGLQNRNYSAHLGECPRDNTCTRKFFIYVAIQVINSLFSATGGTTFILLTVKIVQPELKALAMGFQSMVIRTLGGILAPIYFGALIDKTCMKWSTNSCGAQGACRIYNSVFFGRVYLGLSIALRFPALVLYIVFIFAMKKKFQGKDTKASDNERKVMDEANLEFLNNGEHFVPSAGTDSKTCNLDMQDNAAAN
Outline: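 Recombinant OATP1B1 or OATP1B3 expressed in HEK293 cells, with [3H]estradiol-17β-glucuronide as substrate; IC50 determined.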

[10] = target: ATP-binding cassette sub-family C member 2 (Homo sapiens, UniProt Q92887); test: Inhibition of human MRP2 expressed in Sf9 cells inside out vesicles using CDCF substrate
Outline: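 Inside-out vesicles from baculovirus-infected Sf9 cells expressing hMRP2, with CDCF as probe. ATP-dependent uptake taken as uptake with ATP minus uptake with AMP. Remaining activity calculated as uptake with inhibitor divided by uptake without, and the inhibition value derived from that.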

[11] = target: Bile salt export pump (Homo sapiens, UniProt O95342); test: Inhibition of BSEP (unknown origin) expressed in HEK293 cells using [3H]taurocholic acid substrate; format: ADME, cell-based
Outline: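 BSEP activity in HEK293 cells, measured with [3H]taurocholic acid uptake as substrate; IC50 reported.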

[12] = AUC in dog plasma at 1 mg/kg, po after 72 hrs; format: ADME, organism-based, Canis lupus familiaris; design: time < 72 hr, dose 1 mg/kg, route oral
Outline: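 Oral dosing as a solution in MEPC: rat 25 mg/kg, dog 1 mg/kg. Blood and plasma collected separately over 0−72 h and AUC computed for each matrix.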

Peptidyl-prolyl cis-trans isomerase A, sequence (P62937 whole entry): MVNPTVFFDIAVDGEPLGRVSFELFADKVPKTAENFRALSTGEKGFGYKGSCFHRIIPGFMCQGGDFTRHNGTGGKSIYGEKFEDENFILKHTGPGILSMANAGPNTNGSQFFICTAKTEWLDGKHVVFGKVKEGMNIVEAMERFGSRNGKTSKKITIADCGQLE
ATP-binding cassette sub-family C member 2, sequence (Q92887 whole entry): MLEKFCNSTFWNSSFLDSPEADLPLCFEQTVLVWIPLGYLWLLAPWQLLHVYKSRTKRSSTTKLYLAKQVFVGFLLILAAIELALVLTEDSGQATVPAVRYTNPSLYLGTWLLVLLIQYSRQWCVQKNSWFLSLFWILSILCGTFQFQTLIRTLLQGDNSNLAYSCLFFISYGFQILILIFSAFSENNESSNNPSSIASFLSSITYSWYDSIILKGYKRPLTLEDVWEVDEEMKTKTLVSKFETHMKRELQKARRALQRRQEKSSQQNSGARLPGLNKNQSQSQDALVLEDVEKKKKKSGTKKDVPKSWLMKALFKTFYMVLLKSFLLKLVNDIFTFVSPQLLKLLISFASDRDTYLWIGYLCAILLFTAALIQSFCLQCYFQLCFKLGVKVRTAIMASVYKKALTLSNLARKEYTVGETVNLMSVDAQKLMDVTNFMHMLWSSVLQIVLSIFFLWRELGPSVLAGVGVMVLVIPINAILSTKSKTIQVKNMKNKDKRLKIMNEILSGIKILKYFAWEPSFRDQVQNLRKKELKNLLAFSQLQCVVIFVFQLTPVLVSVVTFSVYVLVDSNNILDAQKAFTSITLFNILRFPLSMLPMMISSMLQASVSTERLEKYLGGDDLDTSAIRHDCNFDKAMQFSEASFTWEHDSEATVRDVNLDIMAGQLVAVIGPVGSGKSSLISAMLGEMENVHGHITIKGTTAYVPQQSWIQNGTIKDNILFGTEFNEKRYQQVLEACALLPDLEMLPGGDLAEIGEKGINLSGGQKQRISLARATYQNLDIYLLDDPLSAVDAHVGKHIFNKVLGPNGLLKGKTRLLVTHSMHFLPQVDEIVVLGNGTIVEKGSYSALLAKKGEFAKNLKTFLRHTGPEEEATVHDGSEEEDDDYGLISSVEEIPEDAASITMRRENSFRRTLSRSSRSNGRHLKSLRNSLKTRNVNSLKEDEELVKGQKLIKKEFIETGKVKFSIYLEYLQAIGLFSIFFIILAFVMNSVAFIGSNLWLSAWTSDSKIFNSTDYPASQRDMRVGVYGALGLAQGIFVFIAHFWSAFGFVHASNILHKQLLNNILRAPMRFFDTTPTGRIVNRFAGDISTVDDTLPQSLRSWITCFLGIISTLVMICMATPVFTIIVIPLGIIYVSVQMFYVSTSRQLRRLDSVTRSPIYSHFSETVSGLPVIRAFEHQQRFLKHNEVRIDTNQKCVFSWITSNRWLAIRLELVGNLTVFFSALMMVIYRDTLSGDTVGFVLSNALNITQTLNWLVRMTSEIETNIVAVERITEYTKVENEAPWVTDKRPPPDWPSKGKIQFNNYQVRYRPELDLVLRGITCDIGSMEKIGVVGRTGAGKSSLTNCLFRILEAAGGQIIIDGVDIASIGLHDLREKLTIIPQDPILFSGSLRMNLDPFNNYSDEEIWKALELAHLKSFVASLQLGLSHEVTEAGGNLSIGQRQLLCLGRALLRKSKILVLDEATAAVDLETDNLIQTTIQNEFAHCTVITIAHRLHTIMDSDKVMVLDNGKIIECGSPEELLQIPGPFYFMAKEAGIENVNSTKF
Bile salt export pump, sequence (O95342 whole entry): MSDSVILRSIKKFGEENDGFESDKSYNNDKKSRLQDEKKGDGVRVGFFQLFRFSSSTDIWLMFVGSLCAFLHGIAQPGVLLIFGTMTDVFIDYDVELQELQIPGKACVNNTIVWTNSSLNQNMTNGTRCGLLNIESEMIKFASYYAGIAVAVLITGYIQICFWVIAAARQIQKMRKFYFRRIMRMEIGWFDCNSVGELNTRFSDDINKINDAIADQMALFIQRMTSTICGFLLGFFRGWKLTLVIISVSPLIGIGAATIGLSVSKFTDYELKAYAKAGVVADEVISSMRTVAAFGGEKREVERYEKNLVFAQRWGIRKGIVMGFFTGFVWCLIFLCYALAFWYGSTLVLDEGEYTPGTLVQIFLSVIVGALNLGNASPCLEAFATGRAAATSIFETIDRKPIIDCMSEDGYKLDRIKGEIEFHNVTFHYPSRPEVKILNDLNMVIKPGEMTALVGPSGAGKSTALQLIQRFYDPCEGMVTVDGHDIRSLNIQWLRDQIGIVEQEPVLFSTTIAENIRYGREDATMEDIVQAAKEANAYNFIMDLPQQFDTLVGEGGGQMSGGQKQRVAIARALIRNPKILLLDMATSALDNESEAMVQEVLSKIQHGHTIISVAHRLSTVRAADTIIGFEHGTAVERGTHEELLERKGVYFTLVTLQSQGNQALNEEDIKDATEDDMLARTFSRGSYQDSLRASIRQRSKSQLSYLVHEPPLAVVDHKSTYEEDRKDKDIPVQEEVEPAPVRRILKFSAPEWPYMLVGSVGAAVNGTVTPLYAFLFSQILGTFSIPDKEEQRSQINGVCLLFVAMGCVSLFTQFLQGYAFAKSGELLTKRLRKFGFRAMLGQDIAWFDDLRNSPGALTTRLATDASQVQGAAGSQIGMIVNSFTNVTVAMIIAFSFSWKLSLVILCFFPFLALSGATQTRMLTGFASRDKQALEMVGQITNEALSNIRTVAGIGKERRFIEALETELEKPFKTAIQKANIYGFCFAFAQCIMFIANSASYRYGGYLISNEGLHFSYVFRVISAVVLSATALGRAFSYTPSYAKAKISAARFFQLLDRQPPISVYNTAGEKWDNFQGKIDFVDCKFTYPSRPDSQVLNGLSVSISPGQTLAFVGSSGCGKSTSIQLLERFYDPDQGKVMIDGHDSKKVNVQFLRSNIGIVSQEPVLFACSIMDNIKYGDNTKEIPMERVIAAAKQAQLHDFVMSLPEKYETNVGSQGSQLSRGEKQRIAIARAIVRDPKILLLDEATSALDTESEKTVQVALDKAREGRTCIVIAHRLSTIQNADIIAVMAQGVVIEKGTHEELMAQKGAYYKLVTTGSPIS
Cytochrome P450 3A4, sequence (P08684 whole entry): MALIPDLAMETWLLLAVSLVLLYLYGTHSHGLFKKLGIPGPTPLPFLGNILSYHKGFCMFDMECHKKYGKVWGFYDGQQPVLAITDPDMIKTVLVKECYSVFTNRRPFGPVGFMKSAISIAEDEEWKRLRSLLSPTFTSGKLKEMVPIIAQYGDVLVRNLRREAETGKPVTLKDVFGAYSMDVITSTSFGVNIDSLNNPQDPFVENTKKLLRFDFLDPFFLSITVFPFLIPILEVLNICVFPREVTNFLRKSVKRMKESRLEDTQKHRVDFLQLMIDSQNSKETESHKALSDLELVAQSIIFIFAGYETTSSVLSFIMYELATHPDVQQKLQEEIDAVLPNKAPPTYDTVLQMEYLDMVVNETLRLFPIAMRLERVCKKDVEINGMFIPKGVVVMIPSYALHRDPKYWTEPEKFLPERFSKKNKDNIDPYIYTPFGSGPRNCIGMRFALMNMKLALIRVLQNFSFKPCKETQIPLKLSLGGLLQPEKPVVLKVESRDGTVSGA
Cytochrome P450 2D6, sequence (P10635 whole entry): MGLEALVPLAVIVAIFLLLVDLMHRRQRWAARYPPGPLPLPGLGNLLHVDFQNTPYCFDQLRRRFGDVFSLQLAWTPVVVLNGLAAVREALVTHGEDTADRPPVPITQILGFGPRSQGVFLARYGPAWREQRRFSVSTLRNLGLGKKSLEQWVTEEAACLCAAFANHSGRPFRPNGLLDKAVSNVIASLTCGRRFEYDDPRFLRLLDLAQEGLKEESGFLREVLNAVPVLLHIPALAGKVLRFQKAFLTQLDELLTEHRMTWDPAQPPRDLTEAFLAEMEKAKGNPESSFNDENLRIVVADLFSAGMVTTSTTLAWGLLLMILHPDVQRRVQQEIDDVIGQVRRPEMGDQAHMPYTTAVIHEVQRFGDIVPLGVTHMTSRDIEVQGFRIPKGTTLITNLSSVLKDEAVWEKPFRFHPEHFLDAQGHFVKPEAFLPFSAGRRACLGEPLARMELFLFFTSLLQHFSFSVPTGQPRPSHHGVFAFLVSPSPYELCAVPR
Cytochrome P450 2C19, sequence (P33261 whole entry): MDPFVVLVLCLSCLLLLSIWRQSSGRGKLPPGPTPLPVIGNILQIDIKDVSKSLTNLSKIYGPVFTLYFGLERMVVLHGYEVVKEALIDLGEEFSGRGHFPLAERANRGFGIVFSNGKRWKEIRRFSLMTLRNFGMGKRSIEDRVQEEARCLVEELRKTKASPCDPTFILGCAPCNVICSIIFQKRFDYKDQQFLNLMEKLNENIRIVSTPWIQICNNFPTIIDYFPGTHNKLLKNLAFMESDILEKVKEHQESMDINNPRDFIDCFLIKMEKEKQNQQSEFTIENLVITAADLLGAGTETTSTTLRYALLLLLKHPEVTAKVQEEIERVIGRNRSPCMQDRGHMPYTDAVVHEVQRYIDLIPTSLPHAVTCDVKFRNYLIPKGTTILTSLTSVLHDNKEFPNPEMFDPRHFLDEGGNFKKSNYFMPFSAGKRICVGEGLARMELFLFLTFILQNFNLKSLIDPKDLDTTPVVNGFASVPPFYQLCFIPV

Row | Compound | Kd [1] [nM] | IC50 [2] [µM] | solubility kinetic [3] [µg/mL] | IC50 [4] [µM] | IC50 [5] [µM] | IC50 [6] [µM] | IC50 [7] [µM] | logD [8] | IC50 [9] [nM] | Ki [10] [µM] | IC50 [11] [nM] | AUC at 72 h [12] [µM·h]
1 | C/C=C/C[C@@H](C)[C@@H](O)[C@H]1C(=O)N[C@@H](CC)C(=O)N(C)[C@H](C)C(=O)N(C)[C@@H]([C@@H](C)CN2CCN(CCOC)CC2)C(=O)N[C@@H](C(C)C)C(=O)N(C)[C@@H](CC(C)C)C(=O)N[C@@H](C)C(=O)N[C@H](C)C(=O)N(C)[C@@H](CC(C)C)C(=O)N(C)[C@@H](CC(C)C)C(=O)N(C)[C@@H](C(C)C)C(=O)N1C | 1.2 | 6.1 | 1100 (≈ 818 µM) | > 40 | > 40 | > 40 | > 40 | 3.9 | 880 | 140 | 1600 | 0.9
2 | C/C=C/C[C@@H](C)[C@@H](O)[C@H]1C(=O)N[C@@H](CC)C(=O)N(C)[C@H](C)C(=O)N(CC)[C@@H](C(C)C)C(=O)N[C@@H](C(C)C)C(=O)N(C)[C@@H](CC(C)C)C(=O)N[C@@H](C)C(=O)N[C@H](C)C(=O)N(C)[C@@H](CC(C)C)C(=O)N(C)[C@@H](CC(C)C)C(=O)N(C)[C@@H](C(C)C)C(=O)N1C [ALISPORIVIR] | 2.2 | 0.8 | < 5 |  |  |  |  | > 6 | 220 | 18 | 110 | 0.4
